Results on 2 compounds are retold here after ChEMBL document CHEMBL4041550, “Structure-Activity Relationship Study of QL47: A Broad-Spectrum Antiviral Agent” (ACS Med Chem Lett, 2017).

Active and inactive are the calls of the source.

Data set [1] concerns dengue virus type 2. Briefly: Antiviral activity against Dengue virus serotype 2 strain New Guinea C infected in HuH7 cells measured at 24 hrs post infection by focus forming assay. It is filed as functional. The note with it: Thailand/NGS-C/1944, Huh-7, 24 h. Summed up:
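Huh7 cells infected with DENV2, then treated with a range of compound concentrations. Viral yield measured 24 h later by titration of infectious particles in supernatants; in parallel, cell viability measured. IC90 (1-log10 reduction in infectious progeny) and CC50 derived by non-linear regression. Mean ± SD of experimental duplicates, n ≥ 2 repeats.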

The nature of data set [2]: Cytotoxicity against human HuH7 cells measured after 24 hrs by CellTiter-Glo luminescent cell viability assay. It is filed as cell-based, Huh-7. In outline: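 DENV2-infected Huh7 cells treated across a concentration range; cell viability read 24 h later. CC50 (50% cytotoxicity) derived by non-linear regression; mean ± SD of experimental duplicates, n ≥ 2 repeats.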

Another data set has as its system Enterovirus C. Put plainly: Antiviral activity against Polio virus Chat infected in Vero cells at 4 uM measured at 12 hrs post infection by crystal violet staining based plaque formation assay. It is filed as functional, cell-based. Summed up:
(§1)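 Vero cells infected with poliovirus or VSV, then treated with 4 μM compound for 12 h (poliovirus) or 6 h (VSV). Infectious virus released to supernatants quantified by plaque-forming assay, plotted relative to DMSO-treated samples. Mean ± SD of experimental duplicates, n ≥ 2 repeats.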

Data set [3] deals with Vesicular stomatitis Indiana virus. Briefly: Antiviral activity against Vesicular stomatitis virus Indiana infected in Vero cells at 4 uM measured at 6 hrs post infection by crystal violet staining based plaque formation assay. The class given is functional, cell-based. Summed up: as §1
Another data set deals with Vero. Put plainly: Antiviral activity against Respiratory syncytial virus A2 infected in Vero cells at 2.5 uM pretreated for 7 days followed by viral infection by crystal violet staining based plaque formation assay. To be noted: Human respiratory syncytial virus A2. It is filed as functional, cell-based.
Another data set deals with Kunjin virus. Put plainly: Antiviral activity against West Nile virus Kunjin infected in HuH7 cells at 2 uM measured at 24 hrs post infection by crystal violet staining based plaque formation assay. The class given is functional, cell-based. In outline: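 Huh7 cells infected with West Nile virus, then treated with 2 μM for 24 h. Infectious virus released to supernatants quantified by plaque assay and plotted relative to DMSO-treated samples; mean ± SD of experimental duplicates, n ≥ 2 repeats.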

The test system of data set [4] is dengue virus type 2. Briefly: Antiviral activity against Dengue virus serotype 2 replicon harboring GVD mutant infected in HuH7 cells assessed as reduction in viral RNA translation at 2 uM measured at 6 hrs post infection by luciferase reporter gene assay relative to control. The class given is functional. Also noted: scale not given: the % may be the effect or the level left. Summed up: (§2)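 Huh7 cells transfected with in vitro-transcribed nonreplicative DENV2(GVD) reporter replicon RNA, then treated immediately with compound at 2 or 10 μM. Intracellular firefly luciferase activity read 6 h post-transfection as a measure of RNA translation and expressed relative to DMSO-treated samples. Mean ± SD of experimental duplicates, n = 3 repeats.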
For orientation: Replicon systems follow genome replication, usually without infectious particles.

Data set [5] concerns dengue virus type 2. Briefly: Antiviral activity against Dengue virus serotype 2 replicon harboring GVD mutant infected in HuH7 cells assessed as reduction in viral RNA translation at 10 uM measured at 6 hrs post infection by luciferase reporter gene assay relative to control. It is filed as functional. More on the design: scale not given: the % may be the effect or the level left. In outline:
as §2

Data set [6] relates to dengue virus type 2. Put plainly: Antiviral activity against Dengue virus serotype 2 strain New Guinea C infected in HuH7 cells assessed as reduction in log-fold change by measuring focus forming unit at 2 uM measured at 24 hrs post infection by focus forming assay relative to control. It is filed as functional, Thailand/NGS-C/1944. Summed up: (§3)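 DENV2-infected Huh7 cells treated with compound at 2 or 10 μM. Infectious virus secreted into culture supernatants at 24 h post-infection/treatment was titred by focus-forming assay. Result expressed as log-fold change relative to DMSO treatment.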

Data set [7] has as its system dengue virus type 2. Briefly: Antiviral activity against Dengue virus serotype 2 strain New Guinea C infected in HuH7 cells assessed as reduction in log-fold change by measuring focus forming unit at 10 uM measured at 24 hrs post infection by focus forming assay relative to control. It is filed as functional, Thailand/NGS-C/1944. Summed up:
as §3

The nature of data set [8]: Half life in mouse hepatic microsomes at 1 uM in presence of NADPH by LC-MS/MS method. It is filed as ADME, Microsome. The note with it: liver microsomes. Summed up: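 Compound incubated with mouse liver microsomes; half-life (T1/2, min) of the compound reported as a measure of metabolic stability.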
In data set [9] the test system is dengue virus type 2. Put plainly: Antiviral activity against Dengue virus serotype 2 strain New Guinea C infected in HuH7 cells at < 10 uM measured at 24 hrs post infection by focus forming assay. To be noted: Thailand/NGS-C/1944. The class given is functional, cell-based. Summed up:
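Huh7 cells infected with DENV2, then treated with compound; screened at 2 and 10 μM. Infectious virus secreted into supernatant at 24 h post-infection/treatment titrated by focus-forming assay; expressed as log-fold change relative to DMSO. IC90 (1-log10 drop in infectious progeny) from concentration range by non-linear regression; mean ± SD of experimental duplicates, n ≥ 2 repeats.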

As for `C=CC(=O)N1CCc2ccc(-n3c(=O)ccc4cnc5ccc(-c6cnn(C)c6)cc5c43)cc21`, the IC90 (commonly the concentration at which the effect reaches the 90% level) in the data set on dengue virus type 2 [1] was determined as 0.343 µM. Besides, the CC50 (commonly the concentration giving 50% cytotoxicity) at 24 h in data set [2] is 67 to 68 µM. For the same compound, the outcome (in the data set with Enterovirus C; in data set [3]; in the data set with Vero; in the data set with Kunjin virus) was Active. Moreover, the Activity in the data set on dengue virus type 2 [4] amounted to 94%; with dengue virus type 2 [5], 98%; with dengue virus type 2 [6], 4 log10FFU/ml; in the data set with dengue virus type 2 [7], 4 log10FFU/ml. The half-life – broadly, the time needed for the level to fall by half in the phase considered – at 1 µM in data set [8] came to 1.2 min.
For `CCC(=O)N1CCc2ccc(-n3c(=O)ccc4cnc5ccc(-c6cnn(C)c6)cc5c43)cc21`, the result in the data set with dengue virus type 2 [9] was inactive.
